The nature of data set [1]: Cytotoxicity against human HEL cells assessed as concentration required to cause visible alteration in cell morphology incubated for 3 days by coulter counter method. In kind it is cell-based. The following applies: time 3 day. In outline:
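MCC scored by microscopy in confluent HEL cell cultures as the lowest compound concentration that causes a visible change in cell morphology.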

The next data set concerns HEL. Description: Cytotoxicity against human HEL cells assessed as reduction in cell growth incubated for 3 days by coulter counter method. It counts as cell-based. The note with it: 72 h, time 3 day. The method in brief: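 HEL cells were seeded at 5 × 10^3 cells/well and allowed to grow for 24 h. Medium containing varying compound concentrations was then added, and cells were incubated 3 days at 37 °C. Cell number was counted with a Coulter counter.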

Data set [2] relates to Human alphaherpesvirus 3. Description: Antiviral activity against thymidine kinase positive Varicella zoster virus OKA infected in human HEL cells assessed as reduction in virus-induced cytopathogenic effect measured after 3 days coulter counter method. It counts as functional, organism-based. The following applies: Human alphaherpesvirus 3, OKA, 72 h.
Data set [3] has as its system Human alphaherpesvirus 3. Description: Antiviral activity against thymidine kinase deficient Varicella zoster virus 07-1 infected in human HEL cells assessed as reduction in virus-induced cytopathogenic effect measured after 3 days coulter counter method. It counts as functional, organism-based. The following applies: Human alphaherpesvirus 3, 07-1, HEL, 72 h. Background: Protection from cytopathic effect is a common read-out in antiviral testing.

Data set [4] can be described thus: Selectivity index, ratio of CC50 for human HEL cells to EC50 for thymidine kinase positive Varicella zoster virus OKA infected in human HEL cells. In kind it is toxicity, cell-based. The note with it: read-out: Ratio CC50/EC50. The method in brief: (§1)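 VZV plaque reduction in confluent HEL cells: 20 PFU input, 1–2 h adsorption, then unbound virus removed and cells given varying compound concentrations in duplicate. EC50 is the concentration halving plaque number. […] SI = CC50/EC50.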

Data set [5] in a line: Selectivity ratio of EC50 for thymidine kinase deficient Varicella zoster virus 07-1 infected in human HEL cells to EC50 for thymidine kinase positive Varicella zoster virus OKA infected in human HEL cells. In kind it is functional.
Data set [6] is described as follows: Selectivity index, ratio of CC50 for human HEL cells to EC50 for thymidine kinase deficient Varicella zoster virus 07-1 infected in human HEL cells. The note with it: read-out: Ratio CC50/EC50. In kind it is toxicity, cell-based. The method in brief: as §1

Where only a bound is given, the exact number is not on record here.

`CCCCCc1ccc(-c2oc3nc(=O)n([C@H]4C[C@H](OC(C)=O)[C@@H](COC(C)=O)O4)cc3c2C#CCCO)cc1`: the MCC at 72 h in data set [1] amounted to 100 µM. Moreover, in the data set with HEL, the CC50 was found to be 2.66 µM. Further, the EC50 was 4.02 µM in the data set on Human alphaherpesvirus 3 [2] and 13 µM in the data set with Human alphaherpesvirus 3 [3]. The selectivity ratio in data set [4] was at most 1.
As to `CCCCCc1ccc(C#Cc2c(-c3ccc(C)cc3)oc3nc(=O)n([C@H]4C[C@H](OC(C)=O)[C@@H](COC(C)=O)O4)cc23)cc1`, in data set [1], the MCC at 72 h worked out at 20 µM. Moreover, the half-maximal effective concentration (EC50) in the data set on Human alphaherpesvirus 3 [2] and in the data set on Human alphaherpesvirus 3 [3] was above 4 µM in each case.
For `CC(=O)OCC#Cc1c(-c2ccc(C)cc2)oc2nc(=O)n([C@H]3C[C@H](OC(C)=O)[C@@H](COC(C)=O)O3)cc12`, the MCC at 72 h in data set [1] is above 100 µM. For the same molecule, the half-maximal effective concentration (EC50) in the data set with Human alphaherpesvirus 3 [2] was above 100 µM; in the data set with Human alphaherpesvirus 3 [3], 100 µM.
With `CCCCCc1ccc(-c2oc3nc(=O)n([C@H]4C[C@H](OC(C)=O)[C@@H](COC(C)=O)O4)cc3c2C#Cc2ccc(C)cc2)cc1`, the MCC at 72 h in data set [1] was 100 µM. The EC50 in the data set with Human alphaherpesvirus 3 [2] was 7.61 µM; in the data set on Human alphaherpesvirus 3 [3], above 20 µM.
As for `CC(=O)OC[C@H]1O[C@@H](n2cc3c(C#CCO)c(-c4ccc(C)cc4)oc3nc2=O)C[C@@H]1OC(C)=O`, in data set [1], the MCC at 72 h is above 100 µM. For the same molecule, the EC50 with Human alphaherpesvirus 3 [2] is 66.9 µM; in the data set with Human alphaherpesvirus 3 [3], above 100 µM.
Consider `CC(=O)OC[C@H]1O[C@@H](n2cc3c(C#CC4(O)c5ccccc5-c5ccccc54)c(-c4ccc(C)cc4)oc3nc2=O)C[C@@H]1OC(C)=O`, for which, in data set [1], the MCC at 72 h was 100 µM. The CC50 in the data set on HEL was found to be 2.36 µM. Further, the EC50 in the data set on Human alphaherpesvirus 3 [2] was 1.3 µM; in the data set on Human alphaherpesvirus 3 [3], 7.61 µM. Besides, the selectivity ratio in data set [4] is at most 1.
`CC(=O)OC[C@H]1O[C@@H](n2cc3c(C#CCCO)c(-c4ccc(C)cc4)oc3nc2=O)C[C@@H]1OC(C)=O`: in data set [1], the MCC at 72 h is above 100 µM. The values for the EC50 in the data set on Human alphaherpesvirus 3 [2] and in the data set on Human alphaherpesvirus 3 [3] were 76.5 µM and above 100 µM, respectively.
In the case of `COCC#Cc1c(-c2ccc(C)cc2)oc2nc(=O)n([C@H]3C[C@H](OC(C)=O)[C@@H](COC(C)=O)O3)cc12`, in data set [1], the MCC at 72 h is above 100 µM. In addition, the EC50 in the data set with Human alphaherpesvirus 3 [2] is 20 µM; in the data set with Human alphaherpesvirus 3 [3] it was 44.7 µM.
Take `CC(=O)OC[C@H]1O[C@@H](n2cc3c(C#Cc4ccc(C)cc4)c(-c4ccc(C)cc4)oc3nc2=O)C[C@@H]1OC(C)=O`: the MCC at 72 h in data set [1] is 60 µM. Moreover, the CC50 in the data set on HEL is 8.77 µM. In addition, the values for the EC50 in the data set on Human alphaherpesvirus 3 [2] and in the data set on Human alphaherpesvirus 3 [3] were 6.84 µM and 10.9 µM, respectively. Further, the selectivity ratio in data set [4] was at most 1.
For `CC(=O)OC[C@H]1O[C@@H](n2cc3c(C#CCCCCn4c5ccccc5c5ccccc54)c(-c4ccc(C)cc4)oc3nc2=O)C[C@@H]1OC(C)=O`, in data set [1], the MCC at 72 h amounted to 100 µM. Also, the CC50 in the data set with HEL is 6.22 µM. The figures for the EC50 with Human alphaherpesvirus 3 [2] and in the data set on Human alphaherpesvirus 3 [3] were 7.23 µM and 13.2 µM, respectively. In addition, the selectivity ratio in data set [4] is at most 1.
Take `CCCCCc1ccc(C#Cc2c(-c3ccc(CCCCC)cc3)oc3nc(=O)n([C@H]4C[C@H](OC(C)=O)[C@@H](COC(C)=O)O4)cc23)cc1`: the MCC at 72 h in data set [1] is 100 µM. Moreover, in the data set on HEL, the CC50 was above 100 µM. Besides, the “Ratio EC50” value in data set [5] stood at 6. Further, the EC50 with Human alphaherpesvirus 3 [2] amounted to 1.5 µM; in the data set with Human alphaherpesvirus 3 [3] it was 8.94 µM. Besides, the selectivity ratio in data set [4] was determined as 67; in data set [6], 11.
As to `CCCCCc1ccc(-c2oc3nc(=O)n([C@H]4C[C@H](OC(C)=O)[C@@H](COC(C)=O)O4)cc3c2C#CCO)cc1`, the MCC at 72 h in data set [1] was 100 µM. In the data set with HEL, the CC50 turned out to be 3.8 µM. The figures for the EC50 in the data set with Human alphaherpesvirus 3 [2] and in the data set with Human alphaherpesvirus 3 [3] were 7.56 µM and 13 µM, respectively. For the same molecule, the selectivity ratio in data set [4] was at most 1.
As to `CC(=O)OC[C@H]1O[C@@H](n2cc3c(C#CCCN4C(=O)c5ccccc5C4=O)c(-c4ccc(C)cc4)oc3nc2=O)C[C@@H]1OC(C)=O`, in data set [1], the MCC at 72 h worked out at 100 µM. In addition, the EC50 was determined as 31 µM with Human alphaherpesvirus 3 [2] and 38.1 µM in the data set on Human alphaherpesvirus 3 [3].
`Nc1nc2c(ncn2COCCO)c(=O)[nH]1` [ACYCLOVIR]: the MCC at 72 h in data set [1] was above 440 µM. Moreover, the CC50 in the data set with HEL was above 300 µM.
Consider `O=c1[nH]c(=O)n([C@H]2C[C@H](O)[C@@H](CO)O2)cc1/C=C/Br` [BRIVUDINE], for which, in data set [1], the MCC at 72 h was above 300 µM. Besides, the CC50 in the data set with HEL is above 300 µM. In addition, in the data set with Human alphaherpesvirus 3 [3], the EC50 is 12 µM.

What is called CC50 is the concentration at which the toxic effect on the cells reaches its halfway point. Broadly, the EC50 is the concentration that produces a half-maximal response.

These data come from ChEMBL document CHEMBL4732054, “Extension of furopyrimidine nucleosides with 5-alkynyl substituent: Synthesis, high fluorescence, and antiviral effect in the absence of free ribose hydroxyl groups” (Eur J Med Chem, 2021).
